≈ marks a conversion by molar mass, not a printed value.
How the values were obtained:
Format in all cases: functional
[1] = system: Clostridioides difficile; experiment: Antimicrobial activity against Clostridium difficile isolate 36 by agar dilution method
In short: (§1)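 MIC by CLSI reference agar dilution for anaerobes, with endpoints read per M11-A7 and C. difficile […] as control. Rifaximin was dissolved in methanol, diluted in 0.1 M phosphate buffer pH 7.4 plus 0.45% SDS, and tested at 0.0009–256 μg/ml. Rifampin was dissolved in methanol, diluted in water, and tested at 0.00001–256 μg/ml.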

[2] = system: Clostridioides difficile; experiment: Antimicrobial activity against Clostridium difficile isolate 37 by agar dilution method; in short: as §1
[3] = system: Clostridioides difficile; experiment: Antimicrobial activity against Clostridium difficile isolate 40 by agar dilution method
In short: (§2)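 CLSI reference agar dilution method for anaerobes, with endpoints read per guideline M11-A7. Rifaximin was dissolved in methanol, diluted in 0.1 M phosphate buffer (pH 7.4) with 0.45% SDS, and tested at 0.0009–256 μg/ml. Rifampin was dissolved in methanol, diluted in water, and tested at 0.00001–256 μg/ml. C. difficile ATCC […] served as control. Isolates were typed by HindIII REA.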

[4] = system: Clostridioides difficile; experiment: Antimicrobial activity against Clostridium difficile isolate 43 by agar dilution method; in short: as §2
[5] = system: Clostridioides difficile; experiment: Antimicrobial activity against Clostridium difficile isolate 45 by agar dilution method; in short: as §2
[6] = system: Clostridioides difficile; experiment: Antimicrobial activity against Clostridium difficile isolate 47 by agar dilution method; in short: as §2
[7] = system: Clostridioides difficile; experiment: Antimicrobial activity against Clostridium difficile isolate 49 by agar dilution method; in short: as §2
[8] = system: Clostridioides difficile; experiment: Antimicrobial activity against rifaximin-resistant Clostridium difficile isolate 50 expressing RpoB R505K mutant by agar dilution method
In short: (§3)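 MICs were found by the CLSI reference agar dilution method for anaerobes, with endpoints read per M11-A7 and C. difficile […] as control. Rifaximin was dissolved in methanol, diluted in 0.1 M phosphate buffer pH 7.4 with 0.45% SDS, and tested at 0.0009–256 μg/ml. Rifampin was dissolved in methanol, diluted in water, and tested at 0.00001–256 μg/ml.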

[9] = system: Clostridioides difficile; experiment: Antimicrobial activity against Clostridium difficile isolate 52 by agar dilution method; in short: as §2
[10] = system: Clostridioides difficile; experiment: Antimicrobial activity against Clostridium difficile isolate 56 by agar dilution method; in short: as §2
[11] = system: Clostridioides difficile; experiment: Antimicrobial activity against Clostridium difficile isolate 57 by agar dilution method; in short: as §2
[12] = system: Clostridioides difficile; experiment: Antimicrobial activity against Clostridium difficile isolate 60 by agar dilution method; in short: as §2
[13] = system: Clostridioides difficile; experiment: Antimicrobial activity against Clostridium difficile isolate 61 by agar dilution method; in short: as §2
[14] = system: Clostridioides difficile; experiment: Antimicrobial activity against Clostridium difficile isolate 62 by agar dilution method
In short: (§4)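 CLSI reference agar dilution for anaerobes, with endpoints read per guideline M11-A7. Rifaximin was dissolved in methanol, diluted in 0.1 M phosphate buffer pH 7.4 with 0.45% SDS, and tested at 0.0009–256 μg/ml. Rifampin was dissolved in methanol, diluted in water, and tested at 0.00001–256 μg/ml. Control strain: C. difficile ATCC […]. Isolates were typed by HindIII REA.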

[15] = system: Clostridioides difficile; experiment: Antimicrobial activity against Clostridium difficile isolate 70 by agar dilution method; in short: as §4
[16] = system: Clostridioides difficile; experiment: Antimicrobial activity against Clostridium difficile isolate 2 by Etest
In short: (§5)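 Rifampin MIC by Etest strip on brucella blood agar, run per the strip maker's instructions. Isolates were HindIII REA-typed clinical C. difficile.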

[17] = system: Clostridioides difficile; experiment: Antimicrobial activity against Clostridium difficile isolate 8 by Etest
In short: (§6)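 Rifampin MIC by Etest on brucella blood agar, run per the strip manufacturer's instructions, against clinical isolates typed by HindIII REA.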

[18] = system: Clostridioides difficile; experiment: Antimicrobial activity against Clostridium difficile isolate 9 by Etest; in short: as §6
[19] = system: Clostridioides difficile; experiment: Antimicrobial activity against Clostridium difficile isolate 13 by Etest; in short: as §5
[20] = system: Clostridioides difficile; experiment: Antimicrobial activity against Clostridium difficile isolate 14 by Etest; in short: as §5
[21] = system: Clostridioides difficile; experiment: Antimicrobial activity against rifaximin-resistant Clostridium difficile isolate 21 expressing RpoB H502N and R505K mutants by Etest
In short: (§7)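 Rifampin Etest on clinical C. difficile isolates typed by HindIII REA, run per the strip manufacturer's instructions on brucella blood agar, with the MIC read from the strip.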

[22] = system: Clostridioides difficile; experiment: Antimicrobial activity against Clostridium difficile isolate 28 by Etest; in short: as §5
[23] = system: Clostridioides difficile; experiment: Antimicrobial activity against Clostridium difficile isolate 29 by Etest; in short: as §5
[24] = system: Clostridioides difficile; experiment: Antimicrobial activity against Clostridium difficile isolate 30 by Etest; in short: as §5
[25] = system: Clostridioides difficile; experiment: Antimicrobial activity against Clostridium difficile isolate 31 by Etest; in short: as §5
[26] = system: Clostridioides difficile; experiment: Antimicrobial activity against Clostridium difficile isolate 32 by Etest; in short: as §5
[27] = system: Clostridioides difficile; experiment: Antimicrobial activity against Clostridium difficile isolate 34 by Etest; in short: as §5
[28] = system: Clostridioides difficile; experiment: Antimicrobial activity against Clostridium difficile isolate 39 by Etest
In short: (§8)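 Rifampin Etest strips were run on brucella blood agar following the manufacturer's instructions to give an MIC. Clinical isolates were typed by HindIII REA.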

[29] = system: Clostridioides difficile; experiment: Antimicrobial activity against Clostridium difficile isolate 43 by Etest; in short: as §8
[30] = system: Clostridioides difficile; experiment: Antimicrobial activity against Clostridium difficile isolate 44 by Etest; in short: as §8
[31] = system: Clostridioides difficile; experiment: Antimicrobial activity against Clostridium difficile isolate 45 by Etest; in short: as §8
[32] = system: Clostridioides difficile; experiment: Antimicrobial activity against Clostridium difficile isolate 49 by Etest; in short: as §8
[33] = system: Clostridioides difficile; experiment: Antimicrobial activity against Clostridium difficile isolate 53 by Etest; in short: as §8
[34] = system: Clostridioides difficile; experiment: Antimicrobial activity against Clostridium difficile isolate 55 by Etest; in short: as §8
[35] = system: Clostridioides difficile; experiment: Antimicrobial activity against Clostridium difficile isolate 56 by Etest; in short: as §8
[36] = system: Clostridioides difficile; experiment: Antimicrobial activity against Clostridium difficile isolate 61 by Etest; in short: as §8
[37] = system: Clostridioides difficile; experiment: Antimicrobial activity against Clostridium difficile isolate 62 by Etest; in short: as §8
[38] = system: Clostridioides difficile; experiment: Antimicrobial activity against rifaximin-resistant Clostridium difficile isolate 64 expressing RpoB H502R mutant by Etest; in short: as §7
[39] = system: Clostridioides difficile; experiment: Antimicrobial activity against rifaximin-resistant Clostridium difficile isolate 65 expressing RpoB H502N and R505K mutants by Etest; in short: as §7
[40] = system: Clostridioides difficile; experiment: Antimicrobial activity against rifaximin-resistant Clostridium difficile isolate 68 expressing RpoB H502Y mutant by Etest; in short: as §7
[41] = system: Clostridioides difficile; experiment: Antimicrobial activity against Clostridium difficile isolate 70 by Etest; in short: as §6
[42] = system: Clostridioides difficile; experiment: Antimicrobial activity against Clostridium difficile isolate 71 by Etest; in short: as §6
[43] = system: Clostridioides difficile; experiment: Antimicrobial activity against Clostridium difficile isolate 76 by Etest; in short: as §6
[44] = system: Clostridioides difficile; experiment: Antimicrobial activity against Clostridium difficile isolate 78 by Etest; in short: as §6
[45] = system: Clostridioides difficile; experiment: Antimicrobial activity against Clostridium difficile isolate 8 by agar dilution method; in short: as §4
[46] = system: Clostridioides difficile; experiment: Antimicrobial activity against Clostridium difficile isolate 9 by agar dilution method; in short: as §4
[47] = system: Clostridioides difficile; experiment: Antimicrobial activity against Clostridium difficile isolate 11 by agar dilution method; in short: as §1
[48] = system: Clostridioides difficile; experiment: Antimicrobial activity against Clostridium difficile isolate 16 by agar dilution method; in short: as §1
[49] = system: Clostridioides difficile; experiment: Antimicrobial activity against rifaximin-resistant Clostridium difficile isolate 18 expressing RpoB R505K mutant by agar dilution method; in short: as §3
[50] = system: Clostridioides difficile; experiment: Antimicrobial activity against Clostridium difficile isolate 25 by agar dilution method; in short: as §1
[51] = system: Clostridioides difficile; experiment: Antimicrobial activity against Clostridium difficile isolate 28 by agar dilution method; in short: as §1
[52] = system: Clostridioides difficile; experiment: Antimicrobial activity against Clostridium difficile isolate 31 by agar dilution method; in short: as §1

## CO[C@H]1/C=C/O[C@@]2(C)Oc3c(C)c(O)c4c(O)c(c(/C=N/N5CCN(C)CC5)c(O)c4c3C2=O)NC(=O)/C(C)=C\C=C\[C@H](C)[C@H](O)[C@@H](C)[C@@H](O)[C@@H](C)[C@H](OC(C)=O)[C@@H]1C [RIFAMPIN]
[1]
  MIC: 0.9 ng/mL (≈ 1.09 nM)
[2]
  MIC: 0.4 ng/mL (≈ 0.486 nM)
[3]
  MIC: 0.9 ng/mL (≈ 1.09 nM)
[4]
  MIC: 0.4 ng/mL (≈ 0.486 nM)
[5]
  MIC: 0.9 ng/mL (≈ 1.09 nM)
[6]
  MIC: 0.9 ng/mL (≈ 1.09 nM)
[7]
  MIC: 0.9 ng/mL (≈ 1.09 nM)
[8]
  MIC: 128000 ng/mL (≈ 156000 nM)
[9]
  MIC: 1.9 ng/mL (≈ 2.31 nM)
[10]
  MIC: 0.9 ng/mL (≈ 1.09 nM)
[11]
  MIC: 0.9 ng/mL (≈ 1.09 nM)
[12]
  MIC: 0.9 ng/mL (≈ 1.09 nM)
[13]
  MIC: 0.9 ng/mL (≈ 1.09 nM)
[14]
  MIC: 0.9 ng/mL (≈ 1.09 nM)
[15]
  MIC: 0.06 ng/mL (≈ 0.0729 nM)
[16]
  MIC: < 2 ng/mL
[17]
  MIC: < 2 ng/mL
[18]
  MIC: 3 ng/mL (≈ 3.65 nM)
[19]
  MIC: < 2 ng/mL
[20]
  MIC: < 2 ng/mL
[21]
  MIC: > 32000 ng/mL
[22]
  MIC: < 2 ng/mL
[23]
  MIC: < 2 ng/mL
[24]
  MIC: < 2 ng/mL
[25]
  MIC: < 2 ng/mL
[26]
  MIC: < 2 ng/mL
[27]
  MIC: 4 ng/mL (≈ 4.86 nM)
[28]
  MIC: < 2 ng/mL
[29]
  MIC: < 2 ng/mL
[30]
  MIC: < 2 ng/mL
[31]
  MIC: < 2 ng/mL
[32]
  MIC: < 2 ng/mL
[33]
  MIC: < 2 ng/mL
[34]
  MIC: < 2 ng/mL
[35]
  MIC: < 2 ng/mL
[36]
  MIC: < 2 ng/mL
[37]
  MIC: < 2 ng/mL
[38]
  MIC: > 32000 ng/mL
[39]
  MIC: > 32000 ng/mL
[40]
  MIC: > 32000 ng/mL
[41]
  MIC: < 2 ng/mL
[42]
  MIC: < 2 ng/mL
[43]
  MIC: < 2 ng/mL
[44]
  MIC: < 2 ng/mL
[45]
  MIC: 0.06 ng/mL (≈ 0.0729 nM)
[46]
  MIC: 0.06 ng/mL (≈ 0.0729 nM)
[47]
  MIC: 0.06 ng/mL (≈ 0.0729 nM)
[48]
  MIC: 0.9 ng/mL (≈ 1.09 nM)
[49]
  MIC: 128000 ng/mL (≈ 156000 nM)
[50]
  MIC: 0.9 ng/mL (≈ 1.09 nM)
[51]
  MIC: 0.9 ng/mL (≈ 1.09 nM)
[52]
  MIC: 0.9 ng/mL (≈ 1.09 nM)

Source: ChEMBL document CHEMBL1275484, “Rifampin and rifaximin resistance in clinical isolates of Clostridium difficile” (Antimicrob Agents Chemother, 2008)
